The list is not random: actives were taken first. Their share in the collection is about 27%.
CYP2C9 activ: activators of human CYP2C9 | activation factor at 5 µM | actives 1.4% (n = 96,000) | P11712 | AID 1024 | recombinant CYP2C9, luciferin-H conversion, luminescence; stronger effect = higher value; factor 1 = untreated enzyme, 0 = blocked;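 active = activation factor of 2 or more for CYP2C9 at a 5 µM dose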;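 also: 0 = sulfaphenazole-blocked wells and 1 = vehicle-only wells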
Target sequence (P11712 whole entry, looked up): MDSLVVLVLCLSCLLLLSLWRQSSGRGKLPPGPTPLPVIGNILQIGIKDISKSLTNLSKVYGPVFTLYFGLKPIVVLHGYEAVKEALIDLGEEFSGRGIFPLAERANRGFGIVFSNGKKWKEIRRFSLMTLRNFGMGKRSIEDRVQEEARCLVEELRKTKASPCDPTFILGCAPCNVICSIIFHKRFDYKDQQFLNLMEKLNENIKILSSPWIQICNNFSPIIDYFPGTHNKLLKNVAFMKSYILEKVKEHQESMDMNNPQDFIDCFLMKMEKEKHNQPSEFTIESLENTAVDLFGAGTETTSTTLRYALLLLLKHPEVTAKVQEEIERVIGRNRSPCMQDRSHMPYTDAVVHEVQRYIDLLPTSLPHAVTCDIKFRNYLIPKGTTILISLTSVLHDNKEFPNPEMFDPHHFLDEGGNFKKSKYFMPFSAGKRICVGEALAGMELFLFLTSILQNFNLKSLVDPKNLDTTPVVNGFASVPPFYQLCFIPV
CYP2C19 inh: inhibitors of human CYP2C19; P33261; actives 21% (n = 96,000); inhibition, % at 5 µM; CYP2C19 Supersomes, luciferin-H EGE luminescence, 30 min; AID 778;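 active = CYP2C19 inhibition above a set limit at 5 µM in the primary screen, cut at about 50% in these data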;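 also: plate controls were negative control wells for no effect and 2.5 mM tranylcypromine positive control for full effect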
Cav3 T inh: inhibitors of human Cav3.2 T-type calcium channel | O95180 | actives 4% (n = 100,000) | B-score at 10 µM | Cav3.2-expressing cells, Fluo-4 calcium fluorescence FDSS; stronger effect = lower value;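 active = single-dose well whose peak fluorescence ratio is a statistical outlier from its plate by either plate-standardised score or position-corrected B-score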
CYP2C9 inhib: blocks human cytochrome P450 2C9; CYP2C9 Supersomes, luciferin-H conversion, luminescence; inhibition, % at 5 µM; actives 20% (n = 96,000); AID 777;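 active = blocking of liver enzyme CYP2C9 beyond about 50% at 5 µM, limit read from the data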
Rev-RRE block: inhibitors of HIV-1 Rev-RRE RNA interaction; P05866; actives 0.79% (n = 97,000); Rev peptide-RRE RNA binding, FRET; inhibition, % at 8 µM;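 active = inhibition above the screen-wide mean plus 3 SD, cut at about 35% in these data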;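 also: 0% = median DMSO wells and 100% = median Neomycin B control wells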
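Material: labelled RRE RNA duplex and labelled Rev peptide / Buffer or medium: HEPES pH 7.5 salt buffer with EDTA / Compound dosing: single point, 8 µM final nominal compound concentration / Benchmarks: DMSO low control, neomycin B high control / Timing: 5 min preincubation and 15 min binding, 25 °C / Technique: FRET fluorescence readout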
CYP2C19 act: increases human CYP2C19 enzyme activity | P33261 | recombinant CYP2C19, luciferin-H EGE luminescence; stronger effect = higher value; 0 = fully inhibited enzyme, 1 = untreated enzyme | activation factor at 5 µM | 96,000 tested, under 10 active;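 active = activation factor of at least 2 at 5 µM in the primary screen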;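 also: 0 = wells with 2.5 mM tranylcypromine and 1 = vehicle-only wells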
An asterisk follows results filed as active; x = not tested or not shown.

SMILES	CYP2C9 activ	CYP2C19 inh	Cav3 T inh	CYP2C9 inhib	Rev-RRE block	CYP2C19 act
CCc1nccn1S(=O)(=O)c1ccc(Br)cc1Br	0.4	92*	-1.2	59*	x	0.1
C=C(C)CSc1nnc(-c2cccc(S(=O)(=O)N(C)C)c2)n1-c1cc(OC)ccc1OC	0.2	86*	-3.2	85*	-3	0.1
CCOCCOC(=O)c1cccc(NC(=O)OCC)c1	0.4	71*	1.1	63*	6	0.3
Cc1nc(NC2=NCN(Cc3cccnc3)CN2)nc2c(C)cccc12	1.2	-11	x	-15	x	1.1
COc1ccc(CNC(=O)CN2C(=O)C(C)N(c3ccc(C)cc3)C2=O)cc1 (configuration not stated)	0.2	94*	x	78*	1	0.1
O=C(CSc1nc2ccccc2c(=O)n1-c1ccc(F)cc1)NCc1ccco1	0.8	35	-0.97	19	-6	0.6
O=C(CCNC(=O)Cn1cnc2ccccc2c1=O)NCCC1=CCCCC1	0.7	22	-0.57	26	x	0.8
CCn1c(SCC(=O)N2CCN(c3ccc(Cl)cc3)CC2)nc2ccccc2c1=O	0.5	24	-0.88	47	4	0.8
CC(=O)N1CCc2cc(S(=O)(=O)NC(CC(C)C)C(=O)N3CCn4c3nc3ccccc34)ccc21 (configuration not stated)	0.4	51*	0.99	57*	10	0.5
C=C1CCN(c2ccc(C(=O)NCc3ccc(OC)cc3)cc2[N+](=O)[O-])CC1	x	x	-2.3	x	x	x
O=C(Nc1ccc(Cl)cn1)c1ccc(-c2ccc(Cl)c(Cl)c2)o1	x	x	-0.0077	x	10	x
O=C1CC(C2CCCO2)C(=O)N1c1cccc(Cl)c1 (configuration not stated)	1.2	-3	-0.061	-17	5	1
CCOC(=O)Cn1nnnc1C(CC)N(Cc1ccccc1)Cc1cc2cc(C)ccc2[nH]c1=O (configuration not stated)	0.5	58*	-2.4	54*	5	0.4
O=C(NCc1ccco1)c1cnc2ccccn2c1=O	0.4	2	0.35	55*	x	1
COc1cc(S(=O)(=O)N(Cc2ccc(C)cc2)Cc2ccco2)ccc1-n1cnnn1	0.5	64*	-0.42	53*	20	0.4
CCN(CC)S(=O)(=O)c1ccc2[nH]cc(C(=O)NCCN3CCCCCC3)c(=O)c2c1	1	-8	x	-1	4	1.1
O=C(Nc1cc2c3c(c1)C1CCCC1CN3CC1CCCC21)c1ccccc1 (configuration not stated)	0.2	8	-3.8	81*	10	0.9
Cc1ccc(-n2ncc3c(=O)[nH]c(SCC(=O)N4CCN(c5ccccc5)CC4)nc32)cc1	x	x	-0.41	x	7	x
O=C(CCNc1ccccc1)c1ccc2c(c1)OCO2	0.5	63*	-0.11	48	8	0.4
CCN1CCN(S(=O)(=O)c2ccc3ccccc3c2)CC1	2*	71*	0.098	-102	5	0.3
O=c1c2[nH]c3ccccc3c2ncn1CCN1CCCCC1	1.1	15	0.66	-6	3	0.9
Cc1c(C(=O)N2CCCCC2)sc(N)c1C#N	0.8	19	0.53	18	x	0.8
O=C(NC1CC1)c1nc2c(nnn2Cc2ccccc2Cl)c(=O)[nH]1	x	x	-1.1	x	5	x
C=C1CCN([C@@H](Cc2ccccc2)C(=O)NC2CCN(Cc3ccccc3)CC2)S(=O)(=O)c2ccccc21	x	x	1.5	x	x	x
C[C@H]1[C@H](C)CC[C@]2(C)CC[C@]3(C)C(=CC[C@@H]4[C@@]5(C)CC[C@@H](O)[C@](C)(C(=O)O)[C@@H]5CC[C@]43C)[C@H]12	x	x	-2.3	x	x	x
O=C(CN1CCOc2ccccc21)NCc1ccco1	0.6	46	-0.08	41	1	0.5
COc1ccccc1CC(=O)O/N=C(\N)Cc1cccc2ccccc12	1.1	-3	-2.2	-6	21	1
O=c1oc2ccccc2cc1-c1nnc(-c2cccc(Br)c2)o1	1.5	9	-0.41	-47	x	0.9
